Compound activity as filed in PubChem BioAssay.
FLuc inh counter: inhibits firefly luciferase, flagging false hits in luciferase inhibition screens. AID 1006. hit rate 1.5% among 200,000. ATPLite firefly luciferase biochemical luminescence, 10 min. inhibition, % at 10 µM;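 active = inhibition above about 50% when tested at 10 µM, limit read from the data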
Target sequence (P08659 whole entry, looked up): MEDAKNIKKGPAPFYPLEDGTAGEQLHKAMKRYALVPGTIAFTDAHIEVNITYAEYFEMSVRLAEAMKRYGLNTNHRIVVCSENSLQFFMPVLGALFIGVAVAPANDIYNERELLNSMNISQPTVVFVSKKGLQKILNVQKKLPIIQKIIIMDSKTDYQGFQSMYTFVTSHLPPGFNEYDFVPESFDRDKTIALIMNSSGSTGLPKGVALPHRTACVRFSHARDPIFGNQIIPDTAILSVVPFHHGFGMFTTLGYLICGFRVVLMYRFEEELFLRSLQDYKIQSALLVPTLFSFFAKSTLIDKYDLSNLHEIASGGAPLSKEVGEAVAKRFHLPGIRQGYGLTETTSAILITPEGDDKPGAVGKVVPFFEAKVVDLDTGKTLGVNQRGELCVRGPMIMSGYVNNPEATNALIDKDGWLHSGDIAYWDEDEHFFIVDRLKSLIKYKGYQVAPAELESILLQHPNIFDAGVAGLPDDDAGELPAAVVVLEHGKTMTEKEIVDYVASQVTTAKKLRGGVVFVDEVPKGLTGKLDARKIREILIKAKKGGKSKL
PPC-1+TRAIL kill: kills PPC-1 cancer cells in the presence of TRAIL | PPC-1 cells + TRAIL, ATPLite viability luminescence | cell killing (% activity), % at 4 µM or 5 µM | hit rate 0.41% among 220,000 | AID 1443;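 active = cell killing above 50% in the first pass at 4 µM, then a duplicate retest at 5 µM averaging 50% or more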;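 also: plate controls were cells with TRAIL plus DMSO for no effect and medium-only wells lacking cells for full effect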
NF-kB expr up: NF-kB expression increase, human neuronal cells | NF-kB reporter expression; stronger effect = higher value | hit rate 1.6% among 190,000 | fold change at 12.5 µM; in the data active = fold change above about 3.3
C8 TRAIL sens: sensitizes caspase-8 expressing cells to TRAIL | hit rate 1% among 360,000 | inhibition (viability loss, TRAIL sensitization), % at 10 µM | AID 624354 | NB7+C8 cells + TRAIL, ATPlite viability luminescence;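 active = compounds causing at least 50% loss of cell viability in the single-dose screen, relative to plate controls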
APP 5'UTR act: APP 5'UTR luciferase reporter activation. SH-SY5Y APP 5'UTR luciferase reporter, luminescence; zero percent = DMSO vehicle wells. activation, % at 2 µM. hit rate 1% among 190,000. AID 1276;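 active = activation above a set limit, based on mean plus 3 SD of controls, cut at about 140% in these data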
FLuc act counter: affects firefly luciferase, flagging false hits in luciferase stimulation screens | ATPlite luciferase biochemical, luminescence, 10 min; 0 = ATP-free wells, 1 = DMSO control | activation factor at 10 µM | 200,000 tested, under 10 active;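 active = luciferase activation factor, scaled between plate controls, of at least 2 with compound at 10 µM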
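System: Luciferase/luciferin detection reagent, cell-free biochemical luciferase assay | Medium: PBS buffer for ATP | Dosing: Test compounds dosed from 2 mM stocks in 100% DMSO | Timing: 10 min at ambient temperature | Signal: Luminescence measurement of luciferase light output | Evaluation: Luciferase activation, seen as luminescence increase over controls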
Active calls of the source: *; · = no result given. A selection: hits, their analogues and other compounds. The true share with any hit is near 2.2%.

SMILES	FLuc inh counter	PPC-1+TRAIL kill	NF-kB expr up	C8 TRAIL sens	APP 5'UTR act	FLuc act counter
Cc1cccc(N2CCN(S(=O)(=O)c3ccc4c(c3)NC(=O)C(C)S4)CC2)c1C (centres undefined)	·	·	·	54*	·	·
CCOC(=O)c1ccc(NC(=O)Cn2ncc(Cl)c(Cl)c2=O)cc1	-7	9	0.14	6	-96	1.1
Cc1ccc([N+](=O)[O-])cc1N=Nc1c(-c2ccc([N+](=O)[O-])cc2)[nH]n(C(N)=S)c1=O	4	35	0.51	50*	-24	1
CCOC(=O)CSc1nc2cc3c(cc2cc1C)OCO3	-4	4	1.4	8	-6	1
Oc1ccc(Br)cc1C=Nc1ccc(Cl)cc1	-7	17	1.2	1	20	1.1
Cc1cc(C(=O)Nc2nc3c(s2)CCCC3)cs1	70*	-5	6.4*	58*	119	0.3
CN(c1cccc(NC(=O)COc2ccc(Cl)cc2Cl)c1)S(C)(=O)=O	69*	36	1.3	57*	40	0.3
COc1cccc(/C=N\NC(=O)Cn2nnc3ccccc32)c1O	8	11	3.3*	33	0	0.9
COc1ccc2oc(C(=O)NCCC(C)C)c(C)c2c1	50	15	1	15	139*	0.5
C=CCn1c(O)c(/C=C2\C=NN=C2c2ccccc2)sc1=S	·	7	·	8	·	·
CCC(=O)Nc1ccc(NC(=O)c2cc3ccccc3o2)c(OC)c1	·	·	·	-22	·	·
CCN(CC)c1ccc(/C=C/c2nc3ccccc3s2)cc1	64*	16	1.4	·	76	0.4
CCc1ccc(CN(C(=O)c2cc3ccccc3oc2=O)C2CCS(=O)(=O)C2)cc1 (centres undefined)	5	-13	4.1*	-23	105	1
Cc1ccc(C)c(S(=O)(=O)Nc2ccc(C(N)=O)cc2)c1	-5	-1	1.1	-1	-3	1.1
CCN1C(=O)[C@H]2[C@@H](c3ccc(C(F)(F)F)cc3)N[C@]3(CCCN(Cc4ccco4)C3=O)[C@H]2C1=O	·	·	·	-4	·	·
CCOC(=O)[C@]12CCCC=C1N(CCC1=CCCCC1)C(=O)[C@H](CC(=O)N1CCC(c3ccccc3)CC1)C2	·	·	·	-3	·	·
COc1ccc(-c2nc3ccccc3c(=O)o2)cc1OC	10	-7	1.1	7	17	0.9
CC(=O)c1c(C)nn(C(=O)c2cccs2)c1C	-3	-10	1.1	-5	0	1
COC(=O)c1ccc(OCCOc2ccccc2)cc1	0	15	2.1	4	34	1
CC(=O)Nc1ccc(CN2C(=O)C(CCc3ccccc3)ON=C2c2cnccn2)cc1 (centres undefined)	·	·	·	7	·	·
O=C(C(=O)N1CCN(c2ccccc2)CC1)c1ccccc1	·	·	·	-5	·	·
COc1ccc2nc(/N=C/c3c(C)[nH]n(-c4ccc(C)cc4)c3=O)sc2c1	59*	17	1.1	19	37	0.4
C=C1C(=O)C23CCC4C(C)(C(=O)OC)CCCC4(C)C2CCC1(O)C3 (centres undefined)	·	·	·	89*	·	·
CCc1nc2c(OCc3ccc(F)c(F)c3)cccn2c1N(C)C(=O)c1cccs1	·	·	·	11	·	·
CCCCCCCCN1C(=O)[C@H](CC(=O)NCCC(C)C)C[C@@]2(C(=O)OC)CCCCC=C12	·	·	·	6	·	·
SMILES	FLuc inh counter	PPC-1+TRAIL kill	NF-kB expr up	C8 TRAIL sens	APP 5'UTR act	FLuc act counter
O=c1oc(-c2cccs2)nc2scc(-c3cccs3)c12	19	0	1.9	-2	200*	0.8
NS(=O)(=O)c1cccc(NC(=O)c2cc(=O)c3ccccc3o2)c1	·	·	·	8	·	·
Cc1cc2nc(C3CCCCC3)c(Cc3cccc(F)c3)n2c(C)c1Br	·	·	·	4	·	·
O=C(CSc1nnc(NC(=O)c2ccccc2F)s1)Nc1ccccc1F	89*	45	1.6	58*	44	0.1
O=C(Nc1nc(=O)c2ccccc2s1)c1ccc(Cl)cc1	43	29	1.3	67*	-1	0.6
COC(=O)[C@@]12C[C@@H](CC(=O)N3CCSCC3)C(=O)N(Cc3ccco3)C1=CCC(C)(C)C2	·	·	·	-4	·	·
CCc1nc(N)nc(N)c1-c1ccc(N(C)Cc2ccccc2)c([N+](=O)[O-])c1	·	·	·	70*	·	·
Clc1cccc(-c2nnc(-c3ccno3)o2)c1	·	-13	·	0	·	·
CSC1=NC=C(C#N)C2=NC(c3ccc(Cl)cc3)NN12 (centres undefined)	·	·	·	-15	·	·
COc1ccccc1/C=C/C=N/n1c(-c2cc(-c3ccccc3)n[nH]2)n[nH]c1=S	·	10	·	58*	·	·
Cc1ccc(-c2nc3cc(C)c(Br)c(C)n3c2Cc2ccsc2)cc1	·	·	·	17	·	·
COC(=O)[C@@]12C[C@@H](CC(=O)N3CCCCC3)C(=O)N(Cc3ccccc3)C1=CCC(C)(C)C2	·	·	·	9	·	·
COc1ccc(-n2nc(C(=O)NCC(=O)N3CCN(c4ccccc4)CC3)c3ccccc3c2=O)c(OC)c1	·	·	·	62*	·	·
COc1ccc(C(=O)Nc2cccc(/C=C/c3nc4ccccc4c(=O)[nH]3)c2)cc1	·	9	·	76*	·	·
COc1ccc(OC)c(CN2C(=O)CSCC2(C)C(=O)NC(C)C)c1 (centres undefined)	·	·	·	-15	·	·
CCNc1nc(N)nc(-c2cc(Cl)ccc2O)n1	63*	42	6.8*	47	215*	0.4
Cn1c(O)c(N=NC(=O)c2ccco2)c2ccccc21	64*	23	2.5	40	176*	0.4
CCOC(=O)[C@]12CCC=C1N(Cc1ccccc1)C(=O)[C@H](CC(=O)NCc1cccs1)C2	·	·	·	-9	·	·
O=C(CN(Cc1ccccc1)C(=O)CCl)c1cccc(Br)c1	·	·	·	97*	·	·
Cc1cc(C=C2C(=O)c3ccccc3C2=O)c(C)n1-c1ccccc1	90*	5	0.32	78*	43	0.1
Cc1ccc(C(=O)Sc2cccccc2=O)cc1	·	·	·	61*	·	·
Cc1ccc(S(=O)(=O)N(C)C[C@@H]2OCc3cnnn3CCCC(=O)N([C@H](C)CO)C[C@@H]2C)cc1	·	·	·	-1	·	·
COc1ccc(-c2cc3nc4n(c(=O)c3s2)CCC4)cc1	84*	-11	1.1	71*	160*	0.2
Cc1nc(NC(=O)c2ccccc2O)sc1C	·	·	·	30	·	·
COc1cc(C(=O)Oc2c(CN3CCOCC3)cc(Cl)c3cccnc23)cc(OC)c1OC	-6	-18	3.8*	36	-39	1.1
SMILES	FLuc inh counter	PPC-1+TRAIL kill	NF-kB expr up	C8 TRAIL sens	APP 5'UTR act	FLuc act counter
O=C(NOCc1ccccc1)c1ccccc1	·	·	·	12	·	·
CN(Cc1ccc2c(c1)CCCN2C)C(=O)[C@H]1O[C@@H](n2cnc3c(N)ncnc32)[C@H](O)[C@@H]1O	·	·	·	-11	·	·
COc1ccccc1-c1nnc(Nc2nc3c(OC)cccc3s2)o1	12	7	2.5	30	-87	0.9
CCOc1ccc(/C=N/Nc2ccccn2)cc1	82*	45	8.2*	59*	182*	0.2
Nc1ccc2nc(NC(=O)C3CCCCC3)sc2c1	38	3	4.8*	36	121	0.6
O=C(c1cc(-c2ccc(F)cc2)on1)N1CCCc2ccccc21	30	-1	1.7	2	51	0.7
CCOC(=O)C1=CCC(c2cccn2C(=O)OC(C)(C)C)N(S(=O)(=O)c2ccc(C)cc2)C1 (centres undefined)	·	·	·	-6	·	·
